Screening results deposited in PubChem by The Scripps Research Institute Molecular Screening Center.
PAD4 FP inh = PAD4 (human) enzyme inhibition; Q9UM07; recombinant PAD4, RCA probe fluorescence polarization; inhibition, % at 6.36 µM; hit rate 0.41% among 330,000; AID 485272;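 active = percent inhibition above a cutoff equal to the mean of all tested compounds plus 3 SD, cut at about 15% in these data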
Fh CTSL1 inh = cathepsin L1 inhibition, PFM18AAP counter-screen; hit rate 0.49% among 300,000; recombinant F. hepatica cathepsin L1, Z-Leu-Arg-MCA fluorescence; AID 1906; inhibition, % at 5.96 µM;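 active = inhibition above the mean of all tested compounds plus 3 SD, set per screening campaign, cut at about 17% in these data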
TDP2 absorb = blocks human TDP2 phosphodiesterase activity; O95551; recombinant TDP2, T5PNP hydrolysis, p-nitrophenol absorbance 415 nm; inhibition, % at 12.8 µM; hit rate 0.34% among 370,000; AID 720702;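 active = inhibition above the mean of all tested compounds plus 3 SD, set per campaign, cut at about 25% in these data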
Target sequence (O95551 whole entry, looked up): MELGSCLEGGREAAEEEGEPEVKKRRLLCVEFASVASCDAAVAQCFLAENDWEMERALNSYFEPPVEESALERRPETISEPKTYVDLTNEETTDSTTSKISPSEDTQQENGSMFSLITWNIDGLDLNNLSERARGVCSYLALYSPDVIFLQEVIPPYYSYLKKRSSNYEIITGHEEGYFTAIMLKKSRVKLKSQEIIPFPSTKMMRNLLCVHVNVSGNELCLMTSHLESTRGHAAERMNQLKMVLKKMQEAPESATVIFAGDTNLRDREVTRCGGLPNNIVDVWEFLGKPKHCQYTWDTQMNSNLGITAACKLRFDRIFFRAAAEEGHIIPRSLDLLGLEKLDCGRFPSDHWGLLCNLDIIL
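Test system: human TDP2 enzyme; Input: 120 nM TDP2 per well; Buffer or medium: Mg2+-containing Tris-HCl buffer, pH 7.5; Reagent: 5 mM T5PNP; Dosing: 12.8 µM single point, 1% DMSO; Incubation: reaction 2 h, 37 °C; Detection: p-Nitrophenol epi absorbance; Read-out: % inhibition relative to enzyme-containing and enzyme-free wells; Replicates: single well per compound.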
GSTO1 counter = blocks human GSTO1 in RBBP9 counter-screen | AID 1974 | recombinant GSTO1, activity-based probe fluorescence polarization | inhibition, % at 5.96 µM | hit rate 1.1% among 300,000;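 active = inhibition above the campaign mean inhibition plus 3 SD, cut at about 35% in these data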
Target sequence (P78417 whole entry, looked up): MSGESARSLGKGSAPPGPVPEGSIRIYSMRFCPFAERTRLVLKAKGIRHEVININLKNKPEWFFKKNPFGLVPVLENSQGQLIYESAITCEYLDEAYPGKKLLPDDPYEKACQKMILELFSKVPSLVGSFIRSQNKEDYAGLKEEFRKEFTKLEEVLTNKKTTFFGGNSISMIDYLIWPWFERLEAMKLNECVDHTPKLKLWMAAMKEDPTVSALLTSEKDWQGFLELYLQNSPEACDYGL
Numbers stand for hits; - = inactive; . = no result shown. The list is not random: actives were taken first. Their share in the collection is about 1.4%.

SMILES	PAD4 FP inh	Fh CTSL1 inh	TDP2 absorb	GSTO1 counter
COc1cc(C(=S)N2CCCCC2)ccc1OCC(=O)N1CCCC1	-	-	-	-
COC(=O)C1CN(Cc2ccc(Cl)cc2)CCS(=O)(=O)N1Cc1cn(Cc2ccc(C)cc2)nn1 (stereo unspecified)	.	.	-	.
C[C@@H]1CCN(C2CC2)S(=O)(=O)c2ccc(N3CC[C@@H](N(C)C)C3)cc2O1	.	.	-	.
COC(=O)[C@H]1C[C@@]2(c3ccccc3)c3ccccc3N[C@H]2N1	.	.	-	.
O=C(Nc1cccc(Cl)c1)OCCN1CCCC12CCC(c1ccccc1)CC2 (stereo unspecified)	.	.	-	.
CSc1ccc(S(=O)(=O)N2CCC(C(=O)N3CCc4ccccc4C3)CC2)cc1	-	19	-	-
CNc1cccccc1=S	-	-	-	37.0
COC/C=C/C1=CC2=CC(=O)C(C)(OC(=O)c3cnc4ccccc4n3)C(=O)C2=CN1CCc1ccccn1 (stereo unspecified)	33.8	-	.	-
Cc1cc(C)cc(N=Cc2ccc([N+](=O)[O-])s2)c1	-	-	-	35.6
COc1ccccc1C(=O)N/C(=C\c1ccccc1)C(=O)NCc1ccco1	-	17.2	-	-
CCOC(=O)[C@]12CCCC3=C1N(CCC3)C(=O)[C@@H](CC(=O)N1CCCC1)C2	.	.	-	.
CCOC(=O)c1sc(S(C)(=O)=O)c2c1CCc1conc1-2	-	42	-	-
Cc1nc2ccc(C(=O)OCc3ccccc3Br)cc2nc1C	-	19	-	-
COC(=O)[C@]12C[C@H](CC(=O)NCc3cccs3)C(=O)N(Cc3ccc(Cl)cc3Cl)C1=C[C@H](COCc1ccccc1)O[C@@H]2C	.	.	-	.
CCc1c(C)nc(SCC(=O)NNC(=O)Cc2ccc(OC)cc2)[nH]c1=O	-	18	-	-
COP(=O)(CC(=O)OC(C)(C)C)C(CC(C)C)NC(=O)OCc1ccccc1 (stereo unspecified)	.	.	-	.
C=CCOC(=O)N1CCN(C(=O)c2ccc3nc(C)n(C4CCCC4)c3c2)CC1	.	.	-	.
Clc1ccc(Cl)c(OCc2cc(-c3ccccc3Cl)on2)c1	-	19	-	-
CCOC(=O)c1sc(SC)c2c1CCC/C2=N/OC	-	-	-	-
CCCN(CCC)c1nc(N(CCC)CCC)[nH]c(=O)n1	-	-	-	-
CCC(COC(=O)c1ccccc1)Oc1cc(NCc2ccccc2)c2ncn(C(C)C)c2c1 (stereo unspecified)	-	.	36.0	.
O=C(OCc1cn(Cc2c(F)cccc2F)nn1)N1CCOCC1	.	.	-	.
Cc1nn(-c2ccccc2)c2c1C1(C(=O)N(C)c3ccccc31)C(C#N)=C(N)O2 (stereo unspecified)	-	-	-	37
Cc1ccc(CN2CCNC(=O)C2CC(=O)NC2CCCCCC2)cc1 (stereo unspecified)	-	-	-	-
O=C(CC1C(=O)NCCN1Cc1ccc(F)cc1)NC1CCCCCCC1 (stereo unspecified)	-	19	-	-
SMILES	PAD4 FP inh	Fh CTSL1 inh	TDP2 absorb	GSTO1 counter
COc1ccc(-n2c(N)c(C(=O)NCC3CCCO3)c3nc4ccccc4nc32)c(OC)c1 (stereo unspecified)	-	-	74	-
Cn1c(=O)n(C)c2cc(/C=N/NC(N)=S)ccc21	-	33	-	-
COCCCNC(=O)/C(C#N)=C/c1ccc(OCC(=O)O)c(OC)c1	-	-	-	41
O=[N+]([O-])c1ccc(/C=N/n2c(CO)nc3ccccc32)s1	-	-	-	37.0
Cc1ccsc1/C=C1/C(=O)NN(c2ccccc2)C1=O	-	-	-	-
CCC[C@H]1[C@@H](OC(=O)NCc2ccc(C)cc2)CC[C@@]23CCCN2C(=O)CCC[C@@H]13	.	.	-	.
O=S(=O)(Nc1ccncc1)c1cc(Cl)ccc1Cl	-	-	-	-
Cc1nc2ccccc2n1/N=C/c1ccc([N+](=O)[O-])o1	-	-	-	36.7
CCc1ccc(C(=O)CN(C#N)c2nc(C)cc(C)n2)cc1	-	58	-	-
COC(=O)CCCC1=CC2=CC(=O)C(C)(OC(=O)c3cccs3)C(=O)C2=CO1 (stereo unspecified)	-	-	.	39.0
O=C(c1cc2cccc([N+](=O)[O-])c2oc1=O)N1CCOCC1	-	29	-	-
COC(=O)C1CN(Cc2cn(CCOC(C)=O)nn2)CCS(=O)(=O)N1Cc1ccc(F)cc1 (stereo unspecified)	.	.	-	.
COc1ccc(CN[C@@H]2CC[C@@]34CCCN3C(=O)CCC[C@H]4C2)cc1	.	.	-	.
COc1ccccc1CNS(=O)(=O)c1cc(CN2C(=O)c3cccnc3C2=O)ccc1OC	-	-	-	-
CCc1cc2c(SCC(=O)c3ccccc3)ncnc2s1	-	19	-	-
CCOC(=O)[C@@]12CCCC3=C1N(CCC3)C(=O)[C@H]2CC(=O)NCC1CCCCC1	.	.	-	.
O=C(COC(=O)c1ccc2c(c1)C(=O)N(Cc1ccncc1)C2=O)Nc1cccc2ccccc12	-	19	-	-
COc1ccc(/C=C(\C#N)C(=O)NCCc2ccccc2)cc1OCc1ccccc1	-	-	-	-
CN(C)c1nc(C#N)nc(N(C)C)n1	-	26	-	-
O=C(O)/C(=C\c1ccc(Cl)c([N+](=O)[O-])c1)c1ccc(S(=O)(=O)N2CCCCC2)s1	-	-	-	62.2
Cc1ccc(CNC(=O)CN(Cc2cccs2)C(=O)C2(C)CC(=O)N=C3C=CC=CN32)cc1 (stereo unspecified)	-	-	-	-
c1ccc(-n2c(SCc3cccc4ccccc34)nnc2-c2ccccn2)cc1	.	.	-	.
COC(CN(C(=O)CCl)C(C(=O)NC1CCCC(C)C1C)c1ccc(C)cc1)OC (stereo unspecified)	-	61	.	-
O=C(COC(=O)c1ccccn1)Nc1ccc2c(c1)OCCO2	-	.	-	.
COc1ccc(CCNC(=O)Nc2ccc3c(c2)[C@@]2(CC(=O)N(CC(C)C)C2c2ccccc2)C(=O)N3C)cc1OC (stereo partly specified)	.	.	-	.
SMILES	PAD4 FP inh	Fh CTSL1 inh	TDP2 absorb	GSTO1 counter
CCOc1ccc(CCNC(=O)c2cc(-c3ccccc3)c(N3CCOCC3)s2)cc1OC	.	.	-	.
COc1ccc(-c2[nH]ncc2-c2ccc(Cl)cc2)c(O)c1	-	17.3	-	-
COC(CN(C(=O)CCl)C(C(=O)NC1CCCCC1)c1ccccc1C)OC (stereo unspecified)	-	20	-	80
COCO[C@@H]1CC(CO)=C[C@H]2OCO[C@H]21	.	.	-	.
Cc1nc2ccccc2c(=O)n1/N=C/c1ccc([N+](=O)[O-])o1	-	-	.	-
O=C(O)COc1ccc(Br)cc1C(c1c(C(=O)O)[nH]c2ccccc12)c1c(C(=O)O)[nH]c2ccccc12	-	-	.	55.3
Cc1ccoc1C(=O)NCCCNC(=O)c1occc1C	-	-	-	34.8
CC(C)C(OC(=O)c1cccs1)C(=O)NCc1ccco1 (stereo unspecified)	-	-	-	-
C/C(=N\Nc1ccc(C)c(Cl)c1)c1ccncc1	-	18.9	-	-
C=C1CCC2C(C)(C(=O)O)CCCC2(C)C1CCC(CO)CCO (stereo unspecified)	.	.	-	.
Cn1c(=O)c(=O)n(C)c2cc(S(=O)(=O)CCC(=O)Nc3ccc(C(F)(F)F)cc3)ccc21	-	17	-	-
COC(=O)CNC(=O)CNC1(C(=O)NCCc2c[nH]c3ccccc23)CCCCC1	.	.	-	.
CCOC(=O)C(C)(C)N(Cc1ccc(Cl)cc1)S(=O)(=O)c1ccc(Cl)c([N+](=O)[O-])c1	-	-	.	65
CC(C)C[C@H]1COc2cccc(F)c2S(=O)(=O)N1Cc1cn(CC2CCCCC2)nn1	.	.	-	.
CN(C(=O)[C@@H](C1CC1)[C@@H](O)c1ccc(Cl)cc1)c1ccccc1	.	.	-	.
